Experimental data pooled from the literature.
Lines come from different studies, so protocols differ.
Target: RAC-beta serine/threonine-protein kinase (AKT2, Homo sapiens, UniProt P31751)

COc1ncccc1-c1cnn2ccc(N3CCN(C(=O)OC(C)C)CC3)nc12
remaining binding (binding, competition with immobilised ligand; 1 µM): 98%

Cn1cc(-c2cc(F)cc(N3CCn4c(cc5c4CCCC5)C3=O)c2CO)cc(Nc2ccc(N3CCN(C4COC4)CC3)cn2)c1=O
inhibition (enzyme activity, inhibitor; 0.1 µM): 9%

Cc1nn(C)cc1-c1nc2c(N3CCN(Cc4ccc(Cl)cc4)CC3)c(Cl)cnc2[nH]1
remaining binding (binding, competition with immobilised ligand; 1 µM): 100%

O=c1[nH]c2ccccc2n1C1CCN(Cc2ccc(-c3[nH]c4cc5ncnc5cc4nc3-c3ccccc3)cc2)CC1
remaining signal (cell-free assay; 0.5 µM): 96.8%

Nc1ncc(-c2nc(N3CCOCC3)nc(N3CCOCC3)n2)c(C(F)F)n1
remaining binding (binding, competition with immobilised ligand; 10 µM): 100%

Cn1cncc1[C@@](O)(COc1ccc(C#N)cc1-c1ccc(OC(F)(F)F)cc1)c1ccc(C#N)cc1
remaining binding (cell-free assay, competition with immobilised ligand; 1 µM): 78%

CC(C)(C)c1cc(C=C(C#N)C#N)cc(Br)c1O
remaining activity (enzyme activity, inhibitor; 0.5 µM): 97.7%

N#CC1(c2ccccn2)CCN(Cc2cc(C(=O)O)c(=O)n3ccccc23)CC1
remaining binding (cell-free assay, competition with immobilised ligand; 1 µM): 73%

C#Cc1n[nH]c2c(-c3cn(C(C)c4ccccn4)c(=O)[nH]c3=O)cc(F)cc12 (centres unmarked)
inhibition (enzyme activity, inhibitor; 1 µM): 2%

Cn1cc(-c2cccc(N3CCc4c(sc5c4CC(C)(C)C5)C3=O)c2CO)cc(Nc2ccncn2)c1=O
inhibition (enzyme activity, inhibitor; 1 µM): 2%

COc1cc(Nc2ncc(F)c(Nc3ccc4c(n3)NC(=O)C(C)(C)O4)n2)cc(OC)c1OC
inhibition (binding; 10 µM): 0%
